This note sets out measurements from ChEMBL document CHEMBL4665798, “Novel Human Urate Transporter 1 Inhibitors as Hypouricemic Drug Candidates with Favorable Druggability” (J Med Chem, 2020).

This experiment relates to Mus musculus. Nature of the experiment: Hypouricemic activity in Kunming mouse model of xanthine/potassium oxonate-induced acute hyperuricemia assessed as decrease in serum uric acid level at 2 mg/kg administered 3 hrs prior to xanthine/potassium oxonate and measured after 6 hrs relative to control. Type of experiment: functional. The arrangement: scale not given: the % may be the effect or the level left. The settings on record: time 9 hrs. The method, boiled down: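 Male Kunming mice, hyperuricemia induced by intragastric xanthine plus subcutaneous potassium oxonate (0.2 mL each). […] Groups: normal vehicle, untreated model, active control, test. Serum uric acid measured. Decrease ratio = (model SUA − compound SUA)/(model SUA − vehicle SUA).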

For `CCOC(=O)C(C)(C)Sc1nc2cccnc2n1-c1cccc2ccccc12`, the Activity was found to be 8.54%.

Consider `O=C(O)CSc1nc2cccnc2n1-c1cccc2ccccc12`, for which the Activity is listed as 2.25%. Same read-out and setting: then `CCS(=O)(=O)NC(=O)CSc1nnc(Br)n1-c1ccc(C2CC2)c2ccccc12`, with 11.04%.

In the case of `C[C@@H](Sc1nc2ncccc2n1-c1ccc(C2CC2)c2ccccc12)C(=O)O` (stereo in doubt; 44b), the Activity (2 mg/kg) is recorded as 40.58%. Turning to `N#Cc1ccc(-n2c(SCCC(=O)O)nc3ncccc32)c2ccccc12`, the Activity is listed as 71.62%. The same measure, in the same setting: under `CCOC(=O)C(C)(C)Sc1nc2ncccc2n1-c1ccc(C#N)c2ccccc12` stands 12.71%; under `N#Cc1ccc(-n2c(SC3(C(=O)O)CCC3)nc3ncccc32)c2ccccc12`, 60.74%; under `CCOC(=O)C(C)(C)Sc1nc2cnccc2n1-c1ccc(C2CC2)c2ccccc12`, 68.65%.

Turning to `O=C(O)CCCSc1nc2cccnc2n1-c1cccc2ccccc12`, the Activity was 1.4%. Same read-out and setting: under `N#Cc1ccc(-n2c(SCCCC(=O)O)nc3ncccc32)c2ccccc12` stands 20.3%; under `CC(C)(Sc1nc2cnccc2n1-c1ccc(C2CC2)c2ccccc12)C(=O)O`, 37.89%. Take `CCc1oc2ccccc2c1C(=O)c1cc(Br)c(O)c(Br)c1` [BENZBROMARONE]: the Activity came to 36%. The same measure, in the same setting: under `COC(=O)CCSc1nc2ncccc2n1-c1ccc(C#N)c2ccccc12` stands 5.12%; under `O=C(O)CCCSc1nc2cccnc2n1-c1ccc(C2CC2)c2ccccc12`, 1.07%; under `COC(=O)C(C)(C)Sc1nc2cnccc2n1-c1ccc(C#N)c2ccccc12`, 9.09%. The same measure, in the same setting: under `O=C(O)CCCSc1nc2ncccc2n1-c1ccc(C2CC2)c2ccccc12` stands 35.39%; under `CS(=O)(=O)NC(=O)CSc1nnc(Br)n1-c1ccc(C2CC2)c2ccccc12`, 81.53%; under `O=C(CSc1nnc(Br)n1-c1ccc(C2CC2)c2ccccc12)NS(=O)(=O)c1ccccc1`, 64.65%. In the case of `C[C@H](Sc1nc2ncccc2n1-c1ccc(C2CC2)c2ccccc12)C(=O)O` (stereo in doubt; 44a), under “2 mg/kg”, the Activity was found to be 12.87%. For `Cc1cc(C)c(-n2c(SCC(=O)O)nc3cccnc32)c(C)c1`, the Activity was 18.26%. Same read-out and setting: then `Cc1cc(C)c(-n2c(SC(C)(C)C(=O)O)nc3cccnc32)c(C)c1`, with -4.96%; and `CCOC(=O)C1(Sc2nc3cnccc3n2-c2ccc(C#N)c3ccccc23)CCC1`, with 14.44%. In the case of `C[C@@H](Sc1nc2cnccc2n1-c1ccc(C2CC2)c2ccccc12)C(=O)O` (stereo in doubt; 54d), for the setting “2 mg/kg”, the Activity was 57.89%.

Regarding `CC(C)(C)c1ccc(S(=O)(=O)NC(=O)CSc2nnc(Br)n2-c2ccc(C3CC3)c3ccccc23)cc1`, the Activity came to 15.1%. The same measure, in the same setting: under `CCOC(=O)C(C)Sc1nc2cccnc2n1-c1c(C)cc(C)cc1C` (stereo unspecified) stands 22.34%; under `CCOC(=O)C(C)(C)Sc1nc2cccnc2n1-c1ccc(C2CC2)c2ccccc12`, 2.61%. With `O=C(CSc1nnc(Br)n1-c1ccc(C2CC2)c2ccccc12)NS(=O)(=O)c1cccs1`, the Activity was 63.94%. As to `C[C@H](Sc1nc2cnccc2n1-c1ccc(C2CC2)c2ccccc12)C(=O)O` (stereo in doubt; 54c), the Activity (2 mg/kg) was determined as 93.54%. Take `CCOC(=O)C(C)(C)Sc1nc2ncccc2n1-c1ccc(C2CC2)c2ccccc12`: the Activity turned out to be 45.58%.

With `CCOC(=O)C1(Sc2nc3ncccc3n2-c2ccc(C3CC3)c3ccccc23)CCC1`, the Activity was 47.9%.

Take `O=C(CSc1nnc(Br)n1-c1ccc(C2CC2)c2ccccc12)NS(=O)(=O)C1CC1`: the Activity was determined as 17.54%. Still for that read-out and setting: then `N#Cc1ccc(-n2c(SCC(=O)O)nc3cnccc32)c2ccccc12`, with 59.22%; and `COC(=O)C(C)Sc1nc2ncccc2n1-c1ccc(C#N)c2ccccc12` (stereo unspecified), with 13%; and `CCOC(=O)C(C)(C)Sc1nc2cccnc2n1-c1c(C)cc(C)cc1C`, with 41.56%. Still for that read-out and setting: under `CCOC(=O)CSc1nc2cccnc2n1-c1cccc2ccccc12` stands 4.03%; under `CCOC(=O)C(C)Sc1nc2cnccc2n1-c1ccc(C2CC2)c2ccccc12` (stereo unspecified), 49.46%. On the same count and under the same terms, under `Cc1ccc(S(=O)(=O)NC(=O)CSc2nnc(Br)n2-c2ccc(C3CC3)c3ccccc23)cc1` stands 79.41%; under `O=C(O)C1(Sc2nc3cnccc3n2-c2ccc(C3CC3)c3ccccc23)CCC1`, 72.99%. `CC(C)(Sc1nc2cnccc2n1-c1ccc(C#N)c2ccccc12)C(=O)O`: the Activity was 15.24%. For `CCOC(=O)CCCSc1nc2cccnc2n1-c1c(C)cc(C)cc1C`, the Activity came to 11.19%. Turning to `COC(=O)CCSc1nc2cnccc2n1-c1ccc(C#N)c2ccccc12`, the Activity is recorded as 11.47%. Same read-out and setting: then `CCOC(=O)C(C)Sc1nc2cccnc2n1-c1ccc(C2CC2)c2ccccc12` (stereo unspecified), with 40.34%. The same measure, in the same setting: then `CCCS(=O)(=O)NC(=O)CSc1nnc(Br)n1-c1ccc(C2CC2)c2ccccc12`, with 24.06%.

As for `COC(=O)CSc1nc2cnccc2n1-c1ccc(C#N)c2ccccc12`, the Activity is given as 14.54%.

As to `CCOC(=O)CSc1nc2cnccc2n1-c1ccc(C2CC2)c2ccccc12`, the Activity is listed as 40.79%.

As to `C[C@@H](Sc1nc2cnccc2n1-c1ccc(C2CC2)c2ccccc12)C(=O)O` (stereo in doubt; 54b), where the note is “2 mg/kg”, the Activity amounted to 32.44%. As to `N#Cc1ccc(-n2c(SCCC(=O)O)nc3cnccc32)c2ccccc12`, the Activity came to 51.13%.

For the molecule `C[C@H](Sc1nc2cnccc2n1-c1ccc(C2CC2)c2ccccc12)C(=O)O` (stereo in doubt; 54a), the Activity (2 mg/kg) is 58.08%. For `N#Cc1ccc(-n2c(SCC(=O)O)nc3ncccc32)c2ccccc12`, the Activity was 51.91%. On the same count and under the same terms, under `CC(C)(C)S(=O)(=O)NC(=O)CSc1nnc(Br)n1-c1ccc(C2CC2)c2ccccc12` stands 5.94%. With `CCOC(=O)C(C)Sc1nc2ncccc2n1-c1ccc(C2CC2)c2ccccc12` (stereo unspecified), the Activity worked out at 35.37%. As to `CC(C)(Sc1nc2cccnc2n1-c1cccc2ccccc12)C(=O)O`, the Activity came out at 0.32%. Regarding `O=C(O)CSc1nc2ncccc2n1-c1ccc(C2CC2)c2ccccc12`, the Activity worked out at 34.5%. On the same count and under the same terms, then `COC(=O)CSc1nc2ncccc2n1-c1ccc(C#N)c2ccccc12`, with 9.51%; and `CCOC(=O)CCCSc1nc2cccnc2n1-c1ccc(C2CC2)c2ccccc12`, with 23.73%. On the same count and under the same terms, then `O=C(CSc1nnc(Br)n1-c1ccc(C2CC2)c2ccccc12)NS(=O)(=O)c1ccc([N+](=O)[O-])cc1`, with 66.71%. On the same count and under the same terms, then `O=C(CSc1nnc(Br)n1-c1ccc(C2CC2)c2ccccc12)NS(=O)(=O)c1ccc(Cl)s1`, with 53.44%.

For `CCOC(=O)CCCSc1nc2cccnc2n1-c1cccc2ccccc12`, the Activity amounted to 37.38%. Still for that read-out and setting: under `CCOC(=O)C(C)Sc1nc2cccnc2n1-c1cccc2ccccc12` (stereo unspecified) stands -1.84%. On the same count and under the same terms, under `CC(C)(Sc1nc2cccnc2n1-c1ccc(C2CC2)c2ccccc12)C(=O)O` stands -0.83%; under `CCOC(=O)C1(Sc2nc3ncccc3n2-c2ccc(C#N)c3ccccc23)CCC1`, 34.56%.
